The values below come from ChEMBL document CHEMBL4428120, “In silico and in vitro methods to identify ebola virus VP35-dsRNA inhibitors” (Bioorg Med Chem, 2016).

Calls of active or inactive are those of the source. No cut-off for these calls is given here.

In test [1] the test system is Ebolavirus. Briefly: Inhibition of fluorescent dsRNA probe binding to N-terminal His-tagged recombinant Ebola virus VP35 interferon inhibitory domain assessed as normalized intensity for DNA binding at 200 uM pre-incubated for 5 mins before dsRNA addition and measured after 5 mins by ethidium bromide displacement based EMSA method relative to control. Also noted: scale not given: the % may be the effect or the level left. On the technique in general: In EMSA bound probe runs differently from free probe, usually more slowly.

In a further test the test system is DNA. Briefly: Binding affinity to DNA (unknown origin) assessed as inhibition of fluorescent dsRNA probe binding to DNA at 200 uM at 200 uM pre-incubated for 5 mins before dsRNA addition and measured after 5 mins by ethidium bromide displacement based EMSA method relative to control. The class given is nucleic-acid assay.
A further test has as its system RNA. Put plainly: Binding affinity to RNA (unknown origin) assessed as inhibition of fluorescent dsRNA probe binding to DNA at 200 uM at 200 uM pre-incubated for 5 mins before dsRNA addition and measured after 5 mins by ethidium bromide displacement based EMSA method relative to control. The class given is nucleic-acid assay.
Test [2] has as its system Ebolavirus. Put plainly: Inhibition of fluorescent dsRNA probe binding to N-terminal His-tagged recombinant Ebola virus VP35 interferon inhibitory domain at 200 uM pre-incubated for 5 mins before dsRNA addition and measured after 5 mins by ethidium bromide displacement based EMSA method relative to control. In outline: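 Recombinant VP35 IID was expressed in E. coli BL-21 and purified on Ni-NTA. It was 400 nM before probe addition, in 10 mM Tris-HCl pH 7.5, 10 mM NaCl, 10% glycerol, with 200 μM compound for 5 min. An equal volume of 60 nM Cy5.5-labelled 10-bp dsRNA was added, then 5 min at room temperature and then on ice. Run on 1% agarose in chilled TAE; infrared scan.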

A short description of test [3]: (§1) Inhibition of fluorescent dsRNA probe binding to N-terminal His-tagged recombinant Ebola virus VP35 interferon inhibitory domain pre-incubated for 5 mins before dsRNA addition and measured after 5 mins by ethidium bromide displacement based EMSA method relative to control. Further details: species or system Ebolavirus. In outline: (§2)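 EMSA: Ni-NTA-purified recombinant VP35 IID was 400 nM before probe addition, in Tris-HCl pH 7.5/NaCl/10% glycerol buffer. Compound was diluted twofold serially from 200 μM and incubated 5 min. An equal volume of 60 nM Cy5.5-dsRNA probe was added, then 5 min at room temperature and then on ice. Agarose gel, infrared scan; IC50 taken from the dose-response.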

The test system of test [4] is Ebolavirus. Described as §1. In outline:
as §2

As to `Nc1nnc2nc(CC(=O)c3cccc([N+](=O)[O-])c3)c(CC(=O)c3cccc([N+](=O)[O-])c3)nn12`, in the test with Ebolavirus [1], the Activity lay within 60.7 to 88.8%. Moreover, the result with DNA and in the test on RNA was inactive.

The inhibition is the share of the control response that was lost under treatment. As for `CCOc1ccccc1C(SCC(=O)O)SCC(=O)O`, in the test with Ebolavirus [1], the Activity is 92 to 107%. Moreover, in the test with Ebolavirus [2], the inhibition is greater than 50%. The outcome with DNA and in the test with RNA was inactive.

As to `CCC(=O)NNC(/C=C/c1cccc(O)c1)=C1/S/C(=N\c2ccc(C)cc2[N+](=O)[O-])N=C1C`, the Activity with Ebolavirus [1] lay in the range of 73.8 to 92.7%. The result with DNA and in the test on RNA was inactive.

As for `Cc1nc(-n2nc(-c3ccccc3)cc2-c2ccccc2)sc1C(=O)/C=C/c1ccc([N+](=O)[O-])cc1`, in the test on Ebolavirus [1], the Activity came out at 76.3%. In addition, the result with DNA and with RNA was inactive.

Consider `c1coc(CNCNCc2ccco2)c1`, for which the Activity in the test on Ebolavirus [1] lay in the range of 45 to 98.4%. Further, in the test on Ebolavirus [2], the inhibition entry is “inactive”. In addition, the outcome in the test with DNA and with RNA was inactive.

For orientation: IC50 means the concentration that inhibits the measured activity by half. For `COC1=C/C(=C/C=C(\NNC(=S)NN)c2sc(NNC(C)=O)nc2C)C=CC1=O`, in the test on Ebolavirus [1], the Activity is 81.5%. Further, the IC50 in test [3] was found to be 20 µM. The inhibition entry in the test with Ebolavirus [4] was “Dose-dependent effect”. Further, the outcome with DNA and in the test with RNA was inactive.

For `NC(=O)NC(NC(=O)NC(NC(N)=O)c1ccco1)c1ccco1` (stereo not drawn), in the test on Ebolavirus [1], the Activity is 98.1 to 116%. Besides, in test [3], the IC50 is 4 µM. The inhibition in the test on Ebolavirus [2] is greater than 50%. In addition, the result in the test on DNA and in the test with RNA was inactive.

For the molecule `O=C(OCCCCOC(=O)N1C(=O)c2ccccc2C1=O)N1C(=O)c2ccccc2C1=O`, in the test on Ebolavirus [1], the Activity was 46.8 to 78.5%. For the same molecule, in the test on Ebolavirus [2], the inhibition is greater than 50%. Moreover, the result in the test with DNA and with RNA was Active.

With `CNCc1ccco1`, in the test on Ebolavirus [1], the Activity is 110 to 117%. Moreover, the inhibition result in the test with Ebolavirus [2] is “inactive”. Moreover, the outcome in the test with DNA and with RNA was inactive.

For `CN1CCN(CCSC(=O)C(Cl)(c2ccccc2)C2CCCC2)CC1` (stereo not drawn), the Activity in the test on Ebolavirus [1] was in the range of 72.3 to 91.8%. In the test with Ebolavirus [2], the inhibition was greater than 50%. The outcome in the test on DNA and in the test on RNA was inactive.

For `CCOC(=O)NC(NC(=O)OCC)c1ccc(C(NC(=O)OCC)NC(=O)OCC)cc1`, the Activity in the test with Ebolavirus [1] fell in the range of 79.6 to 108%. Further, in the test with Ebolavirus [2], the inhibition was greater than 50%. Also, the outcome in the test on DNA and in the test on RNA was inactive.
